The values that follow come from article PMC3148415 (Molecular pharmaceutics, 2011).

This series has as its system U87MG human glioma xenografts. As to the kind of experiment: Biodistribution in athymic nude mice bearing U87MG human glioma xenografts. Format: in vivo. To be noted: 4 h p.i., tail vein injection. The essentials: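 Female athymic nu/nu mice carried U87MG xenografts (5 × 10^6 cells s.c. in both upper shoulder flanks) and were used 4 weeks after inoculation. HPLC-purified 64Cu tracer in saline (~30 μCi/mL, 0.20 μm filtered) was given at ~3 μCi by tail vein. Five mice per time point (0.5, 1, 2, 4, 24 h p.i.) were killed by pentobarbital overdose. Heart blood and organs were weighed and γ-counted, giving %ID/g and %ID/organ.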

The compound `[Cl][64Cu][Cl]` [^64CuCl2] gave a tumor uptake of 1.8 %ID/g.
